Ends that are not written are not given here. Peptide text beside a SMILES is read from it. * marks the point of attachment. DOTA = O=C(O)CN1CCN(CC(=O)O)CCN(CC(=O)*)CCN(CC(=O)O)CC1

For one assay, the target named is 15N-S100A10-AnxA2Nter fusion protein (Homo sapiens, UniProt P60903).
Experiment: not given
Format: binding.
Conditions: not given
What is called Kd is the equilibrium constant for the complex coming apart. For `CC(=O)N[C@@H](CS)C(=O)N[C@@H](Cc1ccccc1)C(=O)N[C@@H](CC(C)C)C(=O)N[C@@H](Cc1c[nH]cn1)C(=O)N[C@@H](C)C(=O)NCC(=O)N[C@@H](CCCCN)C(=O)N[C@H](C(=O)NCC(=O)N[C@@H](CO)C(=O)N[C@@H](CO)C(=O)NCC(=O)N1CCC[C@H]1C(=O)N[C@@H](CC(C)C)C(=O)N[C@@H](CCC(N)=O)C(=O)O)[C@@H](C)O` [Ac-SW-F/A] (Ac-CFLHAGKTGSSGPLQ-OH), binding was characterised by a dissociation constant (Kd) of 2100 ± 810 µM.
Consider `CC(=O)N[C@@H](CS)C(=O)N[C@@H](Cc1ccccc1)C(=O)N[C@@H](CC(C)C)C(=O)N[C@@H](Cc1c[nH]cn1)C(=O)N[C@@H](Cc1ccccc1)C(=O)NCC(=O)N[C@@H](CCCCN)C(=O)N[C@H](C(=O)NCC(=O)N[C@@H](CO)C(=O)N[C@@H](CO)C(=O)NCC(=O)N1CCC[C@H]1C(=O)N[C@@H](CC(C)C)C(=O)N[C@@H](CCC(N)=O)C(=O)O)[C@@H](C)O` [Ac-SW] (Ac-CFLHFGKTGSSGPLQ-OH), for which binding was characterised by a dissociation constant (Kd) of 880 ± 100 µM.
In the case of `CC(=O)N[C@@H](CS)C(=O)N[C@@H](Cc1ccccc1)C(=O)N[C@@H](CC(C)C)C(=O)N[C@@H](Cc1c[nH]cn1)C(=O)N[C@@H](Cc1ccccc1)C(=O)NCC(=O)N[C@@H](CCCCN)C(=O)N[C@@H](CCC(=O)O)C(=O)NCC(=O)N[C@@H](CCC(=O)O)C(=O)N[C@@H](CO)C(=O)NCC(=O)N1CCC[C@H]1C(=O)N[C@@H](CC(C)C)C(=O)N[C@@H](CCC(N)=O)C(=O)O` [Ac-SW-TS/EE] (Ac-CFLHFGKEGESGPLQ-OH), the Kd worked out at 3530 ± 1200 µM.
Molecule `CC(=O)N[C@@H](CS)C(=O)N[C@@H](Cc1ccccc1)C(=O)N[C@@H](CC(C)C)C(=O)N[C@@H](Cc1c[nH]cn1)C(=O)N[C@@H](Cc1ccccc1)C(=O)NCC(=O)N[C@@H](CCCCN)C(=O)N[C@@H](CCC(=O)O)C(=O)NCC(=O)N[C@@H](CO)C(=O)N[C@@H](CO)C(=O)NCC(=O)N1CCC[C@H]1C(=O)N[C@@H](CC(C)C)C(=O)N[C@@H](CCC(N)=O)C(=O)O` [Ac-SW-T/E] (Ac-CFLHFGKEGSSGPLQ-OH) came in with a Kd of 2330 ± 390 µM.
For the molecule `CC(=O)N[C@@H](CS)C(=O)N[C@@H](Cc1ccccc1)C(=O)N[C@@H](CC(C)C)C(=O)N[C@@H](Cc1c[nH]cn1)C(=O)N[C@@H](Cc1ccccc1)C(=O)NCC(=O)N[C@@H](CCCCN)C(=O)N[C@H](C(=O)NCC(=O)N[C@@H](CCC(=O)O)C(=O)N[C@@H](CO)C(=O)NCC(=O)N1CCC[C@H]1C(=O)N[C@@H](CC(C)C)C(=O)N[C@@H](CCC(N)=O)C(=O)O)[C@@H](C)O` [Ac-SW-S/E] (Ac-CFLHFGKTGESGPLQ-OH), binding was put at a Kd of 1580 ± 200 µM.

For the next assay, the target named is S100A10-AnxA2Nter fusion protein [S100A10(1–92)-ENLYFQGD linker-AnxA2 peptide (1–13)]. Kind of assay: NMR titration.
Conditions: not given
Regarding Ac-CFLHFGKTGSSGPLQ [Ac-SW, CEACAM1 short form 15 amino acid peptide], the Kd worked out at 880 µM.
Turning to Ac-CFLHAGKTGSSGPLQ [Ac-SW-F/A], the dissociation constant Kd was 2100 µM.
With Ac-CFLHFGKEGSSGPLQ [Ac-SW-T/E], the equilibrium dissociation constant (Kd) amounted to 2330 µM.
As to Ac-CFLHFGKEGESGPLQ [Ac-SW-TS/EE], the Kd was 3530 µM.
Molecule Ac-CFLHFGKTGRASDQR [Ac-LW, CEACAM1 long form 15 amino acid peptide] returned a dissociation constant (Kd) of 1220 µM.
Still for that read-out and setting: for {DOTA}-GFLHFGKTGSSGPLQ (also: N-terminal DOTA chelated with Y3+) [Y-DOTA-SW] the value was 1070 µM.
Regarding Ac-CFLHFGKTGESGPLQ [Ac-SW-S/E], the Kd stood at 1580 µM.

The same assay, now with this note: scale: peptides per S100A10-AnxA2Nter fusion dimer.
By stoichiometry N is commonly meant the number of molecules, sites or subunits per partner or assembly. The molecule Ac-CFLHFGKTGSSGPLQ [Ac-SW, CEACAM1 short form 15 amino acid peptide] came in with a stoichiometry N of 2.

Another assay concerns AnxA2.
Experiment: not given
It is filed as binding, human. The note with it: 60 μM peptide, up to molar ratio 1:1, 1H-15N HSQC, 25°C, pH 5.5. The essentials:
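Recombinant human AnxA2 (C-terminal thrombin site and His tag, expressed in E. coli C41(DE3)) titrated up to 1:1 molar ratio into uniformly 15N-labelled 12-residue CEACAM1-SF peptide (Trx-SMT3 fusion grown in M9/15NH4Cl, Ulp1-cleaved, HPLC-purified) at 60 μM. Buffer: 50 mM NaAc-d3, 2 mM DTT, 5% D2O. 1H-15N HSQC at 700 MHz with cryoprobe; chemical shift perturbations monitored.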
For 453-HFGKTGSSGPLQ-464 [^15N-SW-12], the “chemical shift perturbation of peptide on titration with AnxA2” value was “no chemical shift perturbation”.

The next assay addresses Ac-^15N-F454G458G461-SW. Kind of assay: NMR titration.
Conditions: not given
For “S100A10-AnxA2Nter fusion protein [S100A10(1–92)-ENLYFQGD linker-AnxA2 peptide (1–13)]”, the dissociation constant Kd was 460 µM.
